Experimental data: ChEMBL document CHEMBL4014309, “Development of an Acrylate Derivative Targeting the NLRP3 Inflammasome for the Treatment of Inflammatory Bowel Disease” (J Med Chem, 2017)

Columns and labels:
[1] = Cysteamine reactivity in PBS assessed as free compound level at pH 7.4 measured after 30 mins by DTNB reagent based RP-UHPLC analysis
In short: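 The compound was reacted with excess cysteamine in pH 7.4 phosphate buffer with CH3CN cosolvent at 37 °C. Remaining compound was followed by UHPLC over 4 h, sampled at 30 min, 60 min and 4 h, and expressed as percent of starting concentration.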

Liver = assay: Drug metabolism in Sprague-Dawley rat liver microsomes assessed as formation of 2-(2-chlorobenzyl)acrylic acid at 100 uM at <1 min in presence of NADPH by UHPLC-MS analysis; type: ADME, microsome
Rattus norvegicus = assay: Antiinflammatory activity in DNBS-induced Sprague-Dawley rat colitis model assessed as reduction in DNBS-induced spleen weight increase by measuring increase in spleen weight at 50 mg/kg/day, ig administered as suspension in olive oil for 6 days simulatneously with 6 days of DNBS-challenge measured daily during compound dosing (reference value: 39.3%); type: functional; parameters: scale not given: the % may be the effect or the level left
In short: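 Spleen weight was used as an index of systemic inflammation. Rats had intrarectal DNBS (15 mg/0.25 mL 50% ethanol) and 6 days of intragastric dosing: 1 mg/kg/day in 1% methylcellulose, or 12.5–50 mg/kg/day in 0.2 mL olive oil. The spleen was weighed at sacrifice and expressed as percent increase versus control, n = 10.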

- Drug metabolism (Liver): Metabolite_Detected
SMILES: C=C(Cc1ccccc1Cl)C(=O)OCC
- Stability [1]: 89.4%
- Activity (Rattus norvegicus): 4.8%
